{"data": "Experimental data pooled from the literature", "target": "Serine/threonine-protein kinase PAK 5 (PAK5, Homo sapiens, UniProt Q9P286)"}
{"Compound": "CC(C)(O)[C@H]1CC[C@H](Nc2ccc3ncc(-c4cccc(C(F)(F)F)c4)n3n2)CC1", "effect on": "enzyme activity", "mode": "inhibitor", "concentration": "1 µM", "quantity": "remaining activity", "result": "98.1%"}
{"Compound": "CCC(=N\\O)/C(C)=C/c1ccc(F)cc1", "effect on": "cell-free assay", "method": "competition with immobilised ligand", "concentration": "1 µM", "quantity": "remaining binding", "result": "100%"}
{"Compound": "Nc1nc(Nc2ccc(S(N)(=O)=O)cc2)nn1C(=O)c1c(F)cccc1F", "effect on": "cell-free assay", "concentration": "0.5 µM", "quantity": "remaining signal", "result": "85.4%"}
{"Compound": "CCN(CC)CCNC(=O)c1c(C)[nH]c(/C=C2\\C(=O)Nc3ccc(F)cc32)c1C", "effect on": "enzyme activity", "mode": "inhibitor", "concentration": "10 µM", "quantity": "inhibition", "result": "55%"}
{"Compound": "CCC(=O)N[C@@H]1CC[C@H](C(=O)N(C)c2ccc(-c3nc4ccccc4o3)cc2)C1", "effect on": "cell-free assay", "method": "competition with immobilised ligand", "concentration": "1 µM", "quantity": "remaining binding", "result": "100%"}
{"Compound": "CC(C)(C)c1nc2c(s1)c1nc(N)ncc1c1ccc(NS(=O)(=O)c3c(F)cccc3F)c(F)c12", "effect on": "enzyme activity", "mode": "inhibitor", "method": "radiometric", "concentration": "1 µM", "quantity": "remaining activity", "result": "77%"}
{"Compound": "FC(F)(F)Oc1cccc(-c2cnc3ccc(-c4ccncc4)nn23)c1", "effect on": "enzyme activity", "mode": "inhibitor", "method": "radiometric", "concentration": "1 µM", "quantity": "activity vs control", "result": "72%"}
{"Compound": "COc1cc(Nc2cnc(C#N)c(O[C@H](C)CN(C)C)n2)ncc1-c1cnn(C)c1", "effect on": "enzyme activity", "mode": "inhibitor", "method": "radiometric", "concentration": "1 µM", "quantity": "remaining activity", "result": "93%"}
{"Compound": "CNC(=O)c1cc(Oc2ccc(NC(=O)Nc3ccc(Cl)c(C(F)(F)F)c3)cc2)ccn1", "effect on": "enzyme activity", "mode": "inhibitor", "concentration": "10 µM", "quantity": "inhibition", "result": "-21%"}
{"Compound": "N#CCCc1ccc2c(c1)-c1[nH]c3ccc([N+](=O)[O-])cc3c1CC(=O)N2", "effect on": "cell-free assay", "concentration": "0.5 µM", "quantity": "remaining signal", "result": "60.3%"}
{"Compound": "COc1cc2ncnc(Nc3ccc(Oc4ccccc4)cc3C)c2cc1OC", "effect on": "enzyme activity", "mode": "inhibitor", "concentration": "1 µM", "quantity": "inhibition", "result": "1%"}
{"Compound": "CN(C)c1nccc(-c2cnc3ncccn23)n1", "effect on": "binding", "concentration": "1 µM", "quantity": "remaining binding", "result": "78%"}
{"Compound": "CC(C)(C)C(=O)c1sc(NC2CCCCC2)nc1N", "effect on": "enzyme activity", "mode": "inhibitor", "concentration": "10 µM", "quantity": "remaining activity", "result": "110%"}
{"Compound": "Cc1cc(NC(=O)c2cccc3cc(-c4cccc5[nH]nc(N)c45)ccc23)ccc1F", "effect on": "enzyme activity", "mode": "inhibitor", "concentration": "0.1 µM", "quantity": "activity vs control", "result": "88%"}
{"Compound": "CCCS(=O)(=O)Nc1ccc(F)c(C(=O)c2c[nH]c3ncc(-c4ccc(Cl)cc4)cc23)c1F", "effect on": "enzyme activity", "mode": "inhibitor", "concentration": "1 µM", "quantity": "inhibition", "result": "< 10%"}
{"Compound": "Nc1nc(Nc2ccccc2)sc1C(=O)c1c(F)cccc1F", "effect on": "enzyme activity", "mode": "inhibitor", "concentration": "10 µM", "quantity": "remaining activity", "result": "66%"}
{"Compound": "Nc1ncnc2occ(-c3ccc(NC(=O)Nc4cc(C(F)(F)F)ccc4F)cc3)c12", "effect on": "cell-free assay", "mode": "inhibitor", "concentration": "20 µM", "quantity": "remaining signal", "result": "60%"}
{"Compound": "FC(F)(F)c1ccc2c(c1)nc(-c1cccnc1)n2C1CC1", "effect on": "cell-free assay", "method": "competition with immobilised ligand", "concentration": "1 µM", "quantity": "remaining binding", "result": "100%"}
{"Compound": "O=C1Nc2ccc(Cl)cc2C1=Cc1cc(Cl)c(O)c(Cl)c1", "effect on": "cell-free assay", "concentration": "0.5 µM", "quantity": "remaining signal", "result": "91.5%"}
{"Compound": "CCS(=O)(=O)c1cc2cc(C[C@](O)(CC(C)(C)c3ccc(F)cc3C(N)=O)C(F)(F)F)[nH]c2cn1", "effect on": "cell-free assay", "method": "competition with immobilised ligand", "concentration": "1 µM", "quantity": "remaining binding", "result": "100%"}
{"Compound": "Cc1ccc(C(=O)NCc2ccsc2)cc1C#Cc1cn(C(C)C)c2ncnc(N)c12", "effect on": "enzyme activity", "mode": "inhibitor", "concentration": "1 µM", "quantity": "activity vs control", "result": "105%"}
{"Compound": "O=C(O)[C@H]1[C@H](Cn2nnc3ccccc3c2=O)CC[C@@H]1C(=O)c1ccc(OCCC2CCOCC2)cc1", "effect on": "cell-free assay", "method": "competition with immobilised ligand", "concentration": "1 µM", "quantity": "remaining binding", "result": "98%"}
{"Compound": "Cn1c(=O)n(-c2ccc(C(C)(C)C#N)cc2)c2c3cc(-c4cnc5ccccc5c4)ccc3ncc21", "effect on": "enzyme activity", "mode": "inhibitor", "concentration": "10 µM", "quantity": "remaining activity", "result": "90%"}
{"Compound": "Nc1c(C(=O)NCc2ccc(C(=O)NCCCC3CCCCC3)cc2)cnn1-c1ccccc1", "effect on": "cell-free assay", "method": "competition with immobilised ligand", "concentration": "0.1 µM", "quantity": "remaining binding", "result": "100%"}
{"Compound": "Cc1sc(C(=O)NC2COC2)cc1-n1cc(NC(=O)Nc2c(F)cccc2Cl)cn1", "effect on": "enzyme activity", "mode": "inhibitor", "concentration": "10 µM", "quantity": "remaining activity", "result": "103%"}
{"Compound": "COCCOc1nc(-c2ccc(Cl)nc2)nc2c1CN(C(=O)c1ncn3ccccc13)CC2", "effect on": "cell-free assay", "method": "competition with immobilised ligand", "concentration": "0.1 µM", "quantity": "remaining binding", "result": "100%"}
{"Compound": "Cc1ccc(NC(=O)c2ccc(C)c(C(F)(F)F)c2)cc1C#Cc1nn(C2CCC(O)CC2)c2ncnc(N)c12 (centres unmarked)", "effect on": "cell-free assay", "concentration": "10 µM", "quantity": "remaining signal", "result": "89%"}
{"Compound": "Cc1c[nH]c2nccc(Oc3c(F)cc(Nc4cc(Cl)nc(N)n4)cc3F)c12", "effect on": "cell-free assay", "method": "competition with immobilised ligand", "concentration": "0.1 µM", "quantity": "remaining binding", "result": "92%"}
{"Compound": "CC/C(=N\\NC(=O)NCc1cccc(O)c1)c1ccc(O)c(C)c1O", "effect on": "enzyme activity", "mode": "inhibitor", "concentration": "0.1 µM", "quantity": "inhibition", "result": "-3.9%"}
